Assay results reported in ChEMBL document CHEMBL3588757, “Structure-based design, synthesis and biological testing of piperazine-linked bis-epipodophyllotoxin etoposide analogs” (Bioorg Med Chem, 2015).

Legend:
Format in all cases: functional
U-251 = test: Cytotoxicity against human U251 cells assessed as cell growth at 5 uM by SRB assay; settings: read-out: Activity
MDA-MB-468 [1] = test: Cytotoxicity against human MDA-MB-468 cells assessed as cell growth at 0.5 uM by SRB assay; settings: read-out: Activity
SK-MEL-2 [2] = test: Cytotoxicity against human SK-MEL-2 cells assessed as cell growth at 0.5 uM by SRB assay; settings: read-out: Activity
SNB-75 = test: Cytotoxicity against human SNB75 cells assessed as cell growth at 0.05 uM by SRB assay; settings: read-out: Activity
NCI-H226 = test: Cytotoxicity against human NCI-H226 cells assessed as cell growth at 0.5 uM by SRB assay; settings: read-out: Activity
RXF 393 [3] = test: Cytotoxicity against human RXF393 cells assessed as cell growth at 5 uM by SRB assay; settings: read-out: Activity
NCI-H460 [4] = test: Cytotoxicity against human NCI-H460 cells assessed as cell growth at 5 uM by SRB assay; settings: read-out: Activity
HOP-62 [5] = test: Cytotoxicity against human HOP62 cells assessed as cell growth at 50 uM by SRB assay; settings: read-out: Activity
How it was run: (§1)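 Measured in the NCI-60 human tumour cell line panel using five-dose testing. Growth was recorded at each dose for each cell line, and a GI50 was derived for each line.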

LOX IMVI = test: Cytotoxicity against human LOXIMVI cells by SRB assay
How it was run: (§2)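 NCI-60 panel screen; 5-dose testing giving GI50 per cell line, plus a single 10 µM one-dose test. Method details not given beyond the NCI screen.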

[6] = Cytotoxicity against human Hs578T cells by SRB assay; settings: Hs-578T; how it was run: as §1
HOP-62 [7] = test: Cytotoxicity against human HOP62 cells assessed as cell growth at 5 uM by SRB assay; settings: read-out: Activity; how it was run: as §1
HOP-62 [8] = test: Cytotoxicity against human HOP62 cells assessed as cell growth at 0.005 uM by SRB assay; settings: read-out: Activity; how it was run: as §1
OVCAR-3 = test: Cytotoxicity against human OVCAR3 cells assessed as cell growth at 0.005 uM by SRB assay; settings: read-out: Activity
UACC-62 = test: Cytotoxicity against human UACC62 cells assessed as cell growth at 0.05 uM by SRB assay; settings: read-out: Activity
SF-295 = test: Cytotoxicity against human SF295 cells assessed as cell growth at 5 uM by SRB assay; settings: read-out: Activity
M14 = test: Cytotoxicity against human M14 cells by SRB assay; how it was run: as §2
SW-620 [9] = test: Cytotoxicity against human SW620 cells by SRB assay; how it was run: as §2
NCI-H522 [10] = test: Cytotoxicity against human NCI-H522 cells by SRB assay; how it was run: as §2
RXF 393 [11] = test: Cytotoxicity against human RXF393 cells assessed as cell growth at 0.05 uM by SRB assay; settings: read-out: Activity
SR [12] = test: Cytotoxicity against human SR cells assessed as cell growth at 50 uM by SRB assay; settings: read-out: Activity
HCT-15 = test: Cytotoxicity against human HCT15 cells assessed as cell growth at 0.5 uM by SRB assay; settings: read-out: Activity; how it was run: as §1
SW-620 [13] = test: Cytotoxicity against human SW620 cells assessed as cell growth at 0.005 uM by SRB assay; settings: read-out: Activity
RPMI-8226 [14] = test: Cytotoxicity against human RPMI8226 cells assessed as cell growth at 5 uM by SRB assay; settings: read-out: Activity
NCI-H23 [15] = test: Cytotoxicity against human NCI-H23 cells assessed as cell growth at 0.005 uM by SRB assay; settings: read-out: Activity
OVCAR-4 = test: Cytotoxicity against human OVCAR4 cells assessed as cell growth at 0.05 uM by SRB assay; settings: read-out: Activity
NCI-H522 [16] = test: Cytotoxicity against human NCI-H522 cells assessed as cell growth at 0.5 uM by SRB assay; settings: read-out: Activity
UO-31 = test: Cytotoxicity against human UO31 cells assessed as cell growth at 5 uM by SRB assay; settings: read-out: Activity
MOLT-4 = test: Cytotoxicity against human MOLT4 cells by SRB assay; how it was run: as §2
SF-268 = test: Cytotoxicity against human SF268 cells assessed as cell growth at 0.05 uM by SRB assay; settings: read-out: Activity
SR [17] = test: Cytotoxicity against human SR cells assessed as cell growth at 0.005 uM by SRB assay; settings: read-out: Activity
SK-MEL-2 [18] = test: Cytotoxicity against human SK-MEL-2 cells assessed as cell growth at 0.005 uM by SRB assay; settings: read-out: Activity
RPMI-8226 [19] = test: Cytotoxicity against human RPMI8226 cells assessed as cell growth at 0.05 uM by SRB assay; settings: read-out: Activity
OVCAR-5 = test: Cytotoxicity against human OVCAR5 cells assessed as cell growth at 0.5 uM by SRB assay; settings: read-out: Activity
CAKI-1 = test: Cytotoxicity against human Caki1 cells assessed as cell growth at 5 uM by SRB assay; settings: read-out: Activity
NCI-H23 [20] = test: Cytotoxicity against human NCI-H23 cells assessed as cell growth at 5 uM by SRB assay; settings: read-out: Activity
IGROV-1 = test: Cytotoxicity against human IGROV1 cells assessed as cell growth at 0.05 uM by SRB assay; settings: read-out: Activity; how it was run: as §1
NCI-H460 [21] = test: Cytotoxicity against human NCI-H460 cells by SRB assay; how it was run: as §2
SW-620 [22] = test: Cytotoxicity against human SW620 cells assessed as cell growth at 50 uM by SRB assay; settings: read-out: Activity
HCT-116 [23] = test: Cytotoxicity against human HCT116 cells assessed as cell growth at 50 uM by SRB assay; settings: read-out: Activity; how it was run: as §1
A498 = test: Cytotoxicity against human A498 cells assessed as cell growth at 0.05 uM by SRB assay; settings: read-out: Activity
A549 = test: Cytotoxicity against human A549/ATCC cells assessed as cell growth at 0.005 uM by SRB assay; settings: read-out: Activity
HCT-116 [24] = test: Cytotoxicity against human HCT116 cells assessed as cell growth at 0.05 uM by SRB assay; settings: read-out: Activity; how it was run: as §1
MDA-MB-468 [25] = test: Cytotoxicity against human MDA-MB-468 cells assessed as cell growth at 0.005 uM by SRB assay; settings: read-out: Activity
[26] = read-out: LC50 (the source's name)
[27] = read-out: pLC50 (the source's name) (converted)

COc1cc([C@@H]2c3cc4c(cc3[C@@H](NC(=O)CN3CCN(CCCCCCCCCCN5CCN(CC(=O)N[C@@H]6c7cc8c(cc7[C@@H](c7cc(OC)c(O)c(OC)c7)[C@H]7C(=O)OC[C@@H]76)OCO8)CC5)CC3)[C@H]3COC(=O)[C@H]23)OCO4)cc(OC)c1O
growth at 5 µM (U-251): 9% | growth at 0.5 µM (MDA-MB-468 [1]): 73% | growth at 0.5 µM (SK-MEL-2 [2]): 74% | growth at 0.05 µM (SNB-75): 82% | growth at 0.5 µM (NCI-H226): 49% | growth at 5 µM (RXF 393 [3]): -34% | growth at 5 µM (NCI-H460 [4]): 33% | growth at 50 µM (HOP-62 [5]): -20% | GI50 (LOX IMVI; read-out: GI50): 73.1 nM | GI50 (LOX IMVI; read-out: pGI50 (converted)): 72.4 nM | GI50 ([6]; read-out: GI50): 2800 nM | CC50 [6, 26]: > 50000 nM | TGI ([6]; read-out: TGI): 22200 nM | GI50 ([6]; read-out: pGI50 (converted)): 2820 nM | CC50 [6, 27]: > 50100 nM | TGI ([6]; read-out: pTGI (converted)): 22400 nM | growth at 5 µM (HOP-62 [7]): -73% | growth at 0.005 µM (HOP-62 [8]): 88% | growth at 0.005 µM (OVCAR-3): 100% | growth at 0.05 µM (UACC-62): 90% | growth at 5 µM (SF-295): 17% | GI50 (M14; read-out: GI50): 703 nM | CC50 (M14; [26]): > 50000 nM | TGI (M14; read-out: TGI): 2200 nM | GI50 (M14; read-out: pGI50 (converted)): 708 nM | CC50 (M14; [27]): > 50100 nM | TGI (M14; read-out: pTGI (converted)): 2190 nM | GI50 (SW-620 [9]; read-out: GI50): 372 nM | CC50 (SW-620 [9]; [26]): 3380 nM | TGI (SW-620 [9]; read-out: TGI): 1330 nM | GI50 (SW-620 [9]; read-out: pGI50 (converted)): 372 nM | CC50 (SW-620 [9]; [27]): 3800 nM | TGI (SW-620 [9]; read-out: pTGI (converted)): 1320 nM | GI50 (NCI-H522 [10]; read-out: GI50): 32 nM | CC50 (NCI-H522 [10]; [26]): 4380 nM | TGI (NCI-H522 [10]; read-out: TGI): 797 nM | GI50 (NCI-H522 [10]; read-out: pGI50 (converted)): 32.4 nM | CC50 (NCI-H522 [10]; [27]): 4370 nM | TGI (NCI-H522 [10]; read-out: pTGI (converted)): 794 nM | growth at 0.05 µM (RXF 393 [11]): 84% | growth at 50 µM (SR [12]): -12% | growth at 0.5 µM (HCT-15): 45% | growth at 0.005 µM (SW-620 [13]): 92% | growth at 5 µM (RPMI-8226 [14]): -15% | growth at 0.005 µM (NCI-H23 [15]): 95% | growth at 0.05 µM (OVCAR-4): 94% | growth at 0.5 µM (NCI-H522 [16]): 14% | growth at 5 µM (UO-31): -13% | GI50 (MOLT-4; read-out: GI50): 185 nM | CC50 (MOLT-4; [26]): 6020 nM | TGI (MOLT-4; read-out: TGI): 1400 nM | GI50 (MOLT-4; read-out: pGI50 (converted)): 186 nM | CC50 (MOLT-4; [27]): 6030 nM | TGI (MOLT-4; read-out: pTGI (converted)): 1410 nM | growth at 0.05 µM (SF-268): 77% | growth at 0.005 µM (SR [17]): 98% | growth at 0.005 µM (SK-MEL-2 [18]): 99% | growth at 0.05 µM (RPMI-8226 [19]): 13% | growth at 0.5 µM (OVCAR-5): 63% | growth at 5 µM (CAKI-1): 28% | growth at 5 µM (NCI-H23 [20]): -35% | growth at 0.05 µM (IGROV-1): 83% | GI50 (NCI-H460 [21]; read-out: GI50): 2660 nM | CC50 (NCI-H460 [21]; [26]): 26900 nM | TGI (NCI-H460 [21]; read-out: TGI): 9820 nM | GI50 (NCI-H460 [21]; read-out: pGI50 (converted)): 2630 nM | CC50 (NCI-H460 [21]; [27]): 26900 nM | TGI (NCI-H460 [21]; read-out: pTGI (converted)): 9770 nM | growth at 50 µM (SW-620 [22]): -89% | growth at 50 µM (HCT-116 [23]): -51% | growth at 0.05 µM (A498): 72% | growth at 0.005 µM (A549): 74% | growth at 0.05 µM (HCT-116 [24]): 77% | growth at 0.005 µM (MDA-MB-468 [25]): 95%
